Measurements as given in ChEMBL document CHEMBL4842372, “Discovery of ARD-2585 as an Exceptionally Potent and Orally Active PROTAC Degrader of Androgen Receptor for the Treatment of Advanced Prostate Cancer” (J Med Chem, 2021).
Each block holds one compound with its values, some of them ahead of it. Calls of active or inactive are those of the source. The rule behind the calls is not given here.

Legend:
VCaP [1] = assay: Growth inhibition of human VCaP cells assessed as cell viability by WST-8 assay; type: functional, cell-based
[2] = target: Protein cereblon/Androgen receptor (Homo sapiens, UniProt P10275+Q96SW2); assay: Protac activity at CRBN/AR in human VCaP cells assessed as AR degradation after 24 hrs by Western blot analysis; type: cell-based
[3] = Oral bioavailability in SCID mouse at 3 mg/kg by LC-MS/MS analysis; type: ADME, organism-based; conditions: in vivo
LNCaP = assay: Growth inhibition of human LNCaP cells carrying AR T878A mutant assessed as cell viability by WST-8 assay; type: functional, cell-based
[4] = target: Protein cereblon/Androgen receptor (Homo sapiens, UniProt P10275+Q96SW2, T878A); conditions: lncap
[5] = Drug distribution in plasma of CB17:SCID mouse xenografted with human VCaP cells at 20 mg/kg, po measured at 6 hrs by LCMS analysis; type: ADME, organism-based
How it was run: (§1)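 Tumor-bearing male CB17 SCID mice (VCaP xenografts) given one 20 mg/kg oral dose in 100% PEG200, three mice per time point; plasma, tumor, liver, kidney, prostate and heart taken at 1, 6 and 24 h; tissues homogenised in water/acetonitrile, protein precipitated with cold acetonitrile, drug quantified by LC–MS/MS; ratios are tissue over plasma level.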

[6] = Drug distribution in plasma of CB17:SCID mouse xenografted with human VCaP cells at 20 mg/kg, po measured at 24 hrs by LCMS analysis; type: ADME, organism-based; how it was run: as §1
[7] = Drug distribution in prostate gland of CB17:SCID mouse xenografted with human VCaP cells at 20 mg/kg, po measured at 6 hrs by LCMS analysis; type: ADME, organism-based; conditions: read-out: Drug uptake; how it was run: as §1
[8] = Drug distribution in prostate gland of CB17:SCID mouse xenografted with human VCaP cells at 20 mg/kg, po measured at 24 hrs by LCMS analysis; type: ADME, organism-based; conditions: read-out: Drug uptake; how it was run: as §1
[9] = Drug distribution in tumor of CB17:SCID mouse xenografted with human VCaP cells at 20 mg/kg, po measured at 6 hrs by LCMS analysis; type: ADME, organism-based, Neoplasm; conditions: read-out: Drug uptake; how it was run: as §1
[10] = Drug distribution in tumor of CB17:SCID mouse xenografted with human VCaP cells at 20 mg/kg, po measured at 24 hrs by LCMS analysis; type: ADME, organism-based, Neoplasm; conditions: read-out: Drug uptake; how it was run: as §1
VCaP [11] = assay: Antitumor activity against human VCaP cells xenografted in CB17:SCID mouse assessed as reduction in AR protein level in tumor at 20 mg/kg, po measured for 6 to 24 hrs by Western blot analysis; type: functional, organism-based; conditions: time 6-24 hrs
How it was run: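 VCaP xenografts in male CB17 SCID mice grown to about 200 mm3; single oral gavage dose of 20 mg/kg in 100% PEG200; tumors collected at 6 and 24 h, RIPA lysates blotted for AR with GAPDH as loading control, band intensity normalised to loading control.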

VCaP [12] = assay: Antitumor activity against human VCaP cells xenografted in CB17:SCID mouse assessed as tumor growth inhibition at 40 mg/kg, po treated for 37 days relative to control; type: functional; conditions: 888 h, time 37 day, read-out: TGI
[13] = Volume of distribution at steady state in SCID mouse at 1 mg/kg, iv by LC-MS/MS analysis; type: ADME, organism-based; conditions: in vivo, read-out: Vdss
How it was run: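 Male mice were used, three sacrificed per time-point, with 300 μL blood collected and plasma stored at −80 °C. Drug was quantified by a validated LC–MS/MS method on a C18 column with a 0.1% formic acid water/acetonitrile gradient at 0.4 mL/min. PK parameters were derived by noncompartmental analysis.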

VCaP [14] = assay: Antitumor activity against human VCaP cells xenografted in CB17:SCID mouse assessed as reduction in AR protein level in tumor at 10 mg/kg, po for 3 days measured at 3 hrs by Western blot analysis; type: functional; conditions: 72 h, time 3 day
How it was run: (§2)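 Male CB17 SCID mice bearing subcutaneous VCaP tumors (5 × 10^6 cells in Matrigel); dosed by oral gavage in 100% PEG200 at 10 mg/kg daily for 3 days; tumors harvested 3, 6 and 24 h post-dose, lysed in RIPA, Western blot for AR with GAPDH loading control, bands quantified by densitometry relative to loading control.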

VCaP [15] = assay: Antitumor activity against human VCaP cells xenografted in CB17:SCID mouse assessed as reduction in AR protein level in tumor at 10 mg/kg, po for 3 days measured at 6 hrs by Western blot analysis; type: functional; conditions: 72 h, time 3 day; how it was run: as §2
VCaP [16] = assay: Antitumor activity against human VCaP cells xenografted in CB17:SCID mouse assessed as reduction in AR protein level in tumor at 10 mg/kg, po for 3 days measured at 24 hrs by Western blot analysis; type: functional; conditions: 72 h, time 3 day; how it was run: as §2

Sequence of Protein cereblon/Androgen receptor (Homo sapiens, UniProt P10275+Q96SW2, T878A) (P10275 whole entry T878A, stated change not applied): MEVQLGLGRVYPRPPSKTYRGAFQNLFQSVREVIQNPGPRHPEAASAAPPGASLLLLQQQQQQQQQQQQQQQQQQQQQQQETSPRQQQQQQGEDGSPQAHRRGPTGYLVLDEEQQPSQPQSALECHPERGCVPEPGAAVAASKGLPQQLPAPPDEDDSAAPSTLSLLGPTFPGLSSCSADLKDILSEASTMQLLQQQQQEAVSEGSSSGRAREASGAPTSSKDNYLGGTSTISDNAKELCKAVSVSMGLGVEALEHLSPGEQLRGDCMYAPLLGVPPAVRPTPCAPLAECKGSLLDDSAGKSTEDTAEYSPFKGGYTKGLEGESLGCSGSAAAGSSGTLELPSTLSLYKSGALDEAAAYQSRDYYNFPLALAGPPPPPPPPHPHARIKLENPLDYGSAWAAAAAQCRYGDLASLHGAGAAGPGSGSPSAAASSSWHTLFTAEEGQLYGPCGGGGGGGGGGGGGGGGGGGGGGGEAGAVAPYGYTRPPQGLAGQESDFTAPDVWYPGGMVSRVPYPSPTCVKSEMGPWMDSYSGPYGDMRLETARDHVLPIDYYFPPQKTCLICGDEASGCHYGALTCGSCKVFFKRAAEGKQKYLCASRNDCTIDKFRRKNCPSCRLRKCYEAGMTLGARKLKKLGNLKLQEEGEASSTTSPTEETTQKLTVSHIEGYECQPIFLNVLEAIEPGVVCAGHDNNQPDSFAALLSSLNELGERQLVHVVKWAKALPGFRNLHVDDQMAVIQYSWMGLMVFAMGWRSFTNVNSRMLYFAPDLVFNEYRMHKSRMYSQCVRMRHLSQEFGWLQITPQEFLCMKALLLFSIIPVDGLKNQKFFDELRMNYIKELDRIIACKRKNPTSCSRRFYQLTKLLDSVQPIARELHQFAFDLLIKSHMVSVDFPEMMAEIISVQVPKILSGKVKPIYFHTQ
Sequence of Protein cereblon/Androgen receptor (Homo sapiens, UniProt P10275+Q96SW2, T878A) (Q96SW2 whole entry, stated change not applied): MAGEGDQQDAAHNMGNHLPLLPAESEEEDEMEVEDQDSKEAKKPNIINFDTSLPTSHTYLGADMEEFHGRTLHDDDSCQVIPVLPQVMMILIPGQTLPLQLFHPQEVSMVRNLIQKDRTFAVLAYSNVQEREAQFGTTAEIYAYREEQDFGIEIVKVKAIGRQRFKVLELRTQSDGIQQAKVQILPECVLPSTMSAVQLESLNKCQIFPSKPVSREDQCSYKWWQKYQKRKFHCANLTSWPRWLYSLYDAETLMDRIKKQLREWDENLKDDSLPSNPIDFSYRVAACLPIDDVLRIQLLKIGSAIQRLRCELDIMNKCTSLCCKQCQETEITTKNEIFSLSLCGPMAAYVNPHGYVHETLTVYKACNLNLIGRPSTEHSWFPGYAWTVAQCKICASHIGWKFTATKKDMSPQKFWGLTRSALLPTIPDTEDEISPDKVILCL
Sequence of Protein cereblon/Androgen receptor (Homo sapiens, UniProt P10275+Q96SW2) (P10275 whole entry): as the sequence (P10275 whole entry T878A, stated change not applied) above, with A878T counted along it
Sequence of Protein cereblon/Androgen receptor (Homo sapiens, UniProt P10275+Q96SW2) (Q96SW2 whole entry): as the sequence (Q96SW2 whole entry, stated change not applied) above

Compound: CC(O)(CS(=O)(=O)c1ccc(N2CCN(C3CCN(c4ccc5c(c4)C(=O)N(C4CCC(=O)NC4=O)C5=O)CC3)CC2)cc1)C(=O)Nc1ccc(C#N)c(C(F)(F)F)c1 (configuration not stated)
IC50 (VCaP [1]): > 1000 nM

Compound: CN(c1ccc(C#N)c(Cl)c1)[C@H]1CC[C@H](NC(=O)c2ccc(N3CC(CN4CCN(c5ccc6c(c5)C(=O)N(C5CCC(=O)NC5=O)C6=O)CC4)C3)cc2)CC1 (some centres not stated)
F [3]: 34%
IC50 (VCaP [1]): 4.3 nM
IC50 (LNCaP): 11.6 nM
DC50 [4]: 1.9 nM

Compound: N#Cc1ccc(OC2CCN(C(=O)c3ccc(N4CCC(N5CCN(c6ccc7c(c6)C(=O)N(C6CCC(=O)NC6=O)C7=O)CC5)CC4)cc3)CC2)cc1Cl (configuration not stated)
IC50 (VCaP [1]): > 1000 nM

Compound: CN1CCN(c2ccc(C(=O)N[C@H]3CC[C@H](N(C)c4ccc(C#N)c(Cl)c4)CC3)cc2)CC1
IC50 (VCaP [1]): 61 nM

Compound: CN(c1ccc(C#N)c(Cl)c1)[C@H]1CC[C@H](NC(=O)c2ccc(N3CCC(N4CCN(c5ccc6c(c5)C(=O)N(C5CCC(=O)NC5=O)C6=O)CC4)CC3)cc2)CC1 (some centres not stated)
F [3]: 44%
concentration at 6 h [5]: 208 ng/mL
concentration at 24 h [6]: 65 ng/mL
concentration at 6 h [7]: 67 ng/g
concentration at 24 h [8]: 4 ng/g
concentration at 6 h [9]: 306 ng/g
concentration at 24 h [10]: 137 ng/g

Compound: N#Cc1ccc(N[C@H]2CC[C@H](NC(=O)c3ccc(N4CCC(N5CCN(c6ccc7c(c6)C(=O)N(C6CCC(=O)NC6=O)C7=O)CC5)CC4)cc3)CC2)cc1Cl (some centres not stated)
IC50 (VCaP [1]): 16.6 nM

Compound: N#Cc1ncc(N2C(=O)C3(CCC3)N(c3ccc(C(=O)N4CCN(C5CCN(c6ccc7c(c6)C(=O)N(C6CCC(=O)NC6=O)C7=O)CC5)CC4)c(F)c3)C2=S)cc1C(F)(F)F (configuration not stated)
IC50 (VCaP [1]): > 1000 nM

Compound: N#Cc1ccc(O[C@@H]2CCCN(C(=O)c3ccc(N4CCC(N5CCN(c6ccc7c(c6)C(=O)N(C6CCC(=O)NC6=O)C7=O)CC5)CC4)cc3)CC2)cc1Cl (some centres not stated)
IC50 (VCaP [1]): > 1000 nM

Compound: CN(c1ccc(C#N)c(Cl)c1)[C@H]1CC[C@H](NC(=O)c2ccc(N3CCN(CC4CN(c5ccc6c(c5)C(=O)N(C5CCC(=O)NC5=O)C6=O)C4)CC3)cc2)CC1 (some centres not stated)
F [3]: 30%

Compound: CN(c1ccc(C#N)c(Cl)c1)[C@H]1CC[C@H](NC(=O)c2ccc(N3CCC(CN4CCN(c5ccc6c(c5)C(=O)N(C5CCC(=O)NC5=O)C6=O)CC4)CC3)cc2)CC1 (some centres not stated)
F [3]: 35%

Compound: CN(c1ccc(C#N)c(Cl)c1)[C@H]1CC[C@H](NC(=O)c2ccc(N3CC(N4CCN(c5ccc6c(c5)C(=O)N(C5CCC(=O)NC5=O)C6=O)CC4)C3)cc2)CC1 (some centres not stated)
F [3]: 67%
IC50 (VCaP [1]): 5.1 nM
IC50 (LNCaP): 21.7 nM
inhibition (VCaP [11]): Active
concentration at 6 h [5]: 181 ng/mL
concentration at 24 h [6]: 106 ng/mL
concentration at 6 h [7]: 108 ng/g
concentration at 24 h [8]: 123 ng/g
concentration at 6 h [9]: 129 ng/g
concentration at 24 h [10]: 116 ng/g
DC50 [4]: 1.3 nM

Compound: CC1(C)C(=O)N(c2ccc(C#N)c(C(F)(F)F)c2)C(=S)N1c1ccc(C(=O)N2CCN(C3CCN(c4ccc5c(c4)C(=O)N(C4CCC(=O)NC4=O)C5=O)CC3)CC2)c(F)c1 (configuration not stated)
IC50 (VCaP [1]): > 1000 nM

Compound: CNC(=O)c1ccc(N2C(=S)N(c3ccc(C#N)c(C(F)(F)F)c3)C(=O)C2(C)C)cc1F [ENZALUTAMIDE]
inhibition in vivo at 40 mg/kg (VCaP [12]): 45%

Compound: CN(c1ccc(C#N)c(Cl)c1)[C@H]1CC[C@H](NC(=O)c2ccc(N3CCN(C4CCN(c5ccc6c(c5)C(=O)N(C5CCC(=O)NC5=O)C6=O)CC4)CC3)cc2)CC1 (some centres not stated)
Vd [13]: 2.6 L/kg
F [3]: 29%
IC50 (VCaP [1]): 0.8 nM
IC50 (LNCaP): 22.3 nM
inhibition (VCaP [11]): Active
concentration at 6 h [5]: 37 ng/mL
concentration at 24 h [6]: 38 ng/mL
concentration at 6 h [7]: 58 ng/g
concentration at 24 h [8]: 83 ng/g
concentration at 6 h [9]: 120 ng/g
concentration at 24 h [10]: 176 ng/g
inhibition in vivo at 10 mg/kg (VCaP [14]): 74%
inhibition in vivo at 10 mg/kg (VCaP [15]): 70%
inhibition in vivo at 10 mg/kg (VCaP [16]): 20%
DC50 [4]: 0.4 nM

Other lines, results leading:

IC50 (VCaP [1]): > 1000 nM
Compound: N#Cc1ccc(O[C@H]2CC[C@H](NC(=O)c3ccc(N4CCC(N5CCN(c6ccc7c(c6)C(=O)N(C6CCC(=O)NC6=O)C7=O)CC5)CC4)cc3)C2)cc1Cl (some centres not stated)

DC50 [2]: 1.1 nM
Compound: N#Cc1ccc(O[C@H]2CC[C@H](NC(=O)c3ccc(NCCCCNc4ccc5c(c4)C(=O)N(C4CCC(=O)NC4=O)C5=O)cc3)CC2)cc1Cl (some centres not stated)

DC50 [2]: 2.7 nM
Compound: N#Cc1ccc(O[C@H]2CC[C@H](NC(=O)c3ccc(N4CCN(CCCNc5ccc6c(c5)C(=O)N(C5CCC(=O)NC5=O)C6=O)CC4)cc3)CC2)cc1Cl (some centres not stated)

DC50 [2]: 1.5 nM
Compound: N#Cc1ccc(O[C@H]2CC[C@H](NC(=O)c3ccc(NCCCCCCCCNc4ccc5c(c4)C(=O)N(C4CCC(=O)NC4=O)C5=O)cc3)CC2)cc1Cl (some centres not stated)

DC50 [2]: 0.3 nM
Compound: N#Cc1ccc(O[C@H]2CC[C@H](NC(=O)c3ccc(N4CCN(C5CCN(c6ccc7c(c6)C(=O)N(C6CCC(=O)NC6=O)C7=O)CC5)CC4)cc3)CC2)cc1Cl (some centres not stated)

DC50 [2]: 0.6 nM
Compound: N#Cc1ccc(O[C@H]2CC[C@H](NC(=O)c3ccc(NCCCCCCNc4ccc5c(c4)C(=O)N(C4CCC(=O)NC4=O)C5=O)cc3)CC2)cc1Cl (some centres not stated)

DC50 [2]: 0.7 nM
Compound: N#Cc1ccc(O[C@H]2CC[C@H](NC(=O)c3ccc(NCCCCCCCNc4ccc5c(c4)C(=O)N(C4CCC(=O)NC4=O)C5=O)cc3)CC2)cc1Cl (some centres not stated)

DC50 [2]: 0.8 nM
Compound: N#Cc1ccc(O[C@H]2CC[C@H](NC(=O)c3ccc(N4CCN(CCNc5ccc6c(c5)C(=O)N(C5CCC(=O)NC5=O)C6=O)CC4)cc3)CC2)cc1Cl (some centres not stated)

IC50 (VCaP [1]): 2.7 nM
Compound: N#Cc1ccc(O[C@H]2CC[C@H](NC(=O)c3ccc(N4CCN(CC5CCN(c6ccc7c(c6)C(=O)N(C6CCC(=O)NC6=O)C7=O)CC5)CC4)cc3)CC2)cc1Cl (some centres not stated)

DC50 [2]: 0.1 nM
Compound: N#Cc1ccc(O[C@H]2CC[C@H](NC(=O)c3ccc(N4CCN(C5CN(c6ccc7c(c6)C(=O)N(C6CCC(=O)NC6=O)C7=O)C5)CC4)cc3)CC2)cc1Cl (some centres not stated)

DC50 [2]: 0.3 nM
IC50 (VCaP [1]): 6.7 nM
Compound: N#Cc1ccc(O[C@H]2CC[C@H](NC(=O)c3ccc(N4CCN(CC5CN(c6ccc7c(c6)C(=O)N(C6CCC(=O)NC6=O)C7=O)C5)CC4)cc3)CC2)cc1Cl (some centres not stated)

DC50 [2]: 0.2 nM
Compound: N#Cc1ccc(O[C@H]2CC[C@H](NC(=O)c3ccc(NCCCCCNc4ccc5c(c4)C(=O)N(C4CCC(=O)NC4=O)C5=O)cc3)CC2)cc1Cl (some centres not stated)

DC50 [2]: 3.2 nM
Compound: N#Cc1ccc(O[C@H]2CC[C@H](NC(=O)c3ccc(NCCCCCCCCCNc4ccc5c(c4)C(=O)N(C4CCC(=O)NC4=O)C5=O)cc3)CC2)cc1Cl (some centres not stated)

DC50 [2]: 0.9 nM
Compound: N#Cc1ccc(O[C@H]2CC[C@H](NC(=O)c3ccc(N4CCN(CCCCCNc5ccc6c(c5)C(=O)N(C5CCC(=O)NC5=O)C6=O)CC4)cc3)CC2)cc1Cl (some centres not stated)
